Shown are actives, neighbours in structure and some others; about 1.6% of the full set was active somewhere.
PKA-R2B act = activators of PKA-R2B holoenzyme, primary screen, biochemical, fluorescence polarization, Cy5-IP20, human | PKA-R2B holoenzyme dissociation; R2B truncated from residue 108, S112A mutant; 0% DMSO only, 100% 113 µM cGMP | activation, % at 11.4 µM | 340,000 tested, 0.079% active | AID 504700, 2011;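 active = activation above a cutoff set at the mean over all compounds plus 3 SD, cut at about 18% in these data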;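 note: higher means more holoenzyme dissociation and a rise in polarization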
Rev-erbA mod = modulators of Rev-erb alpha DNA binding, primary screen, biochemical, FITC-DNA, fluorescence polarization, uHTS; Nuclear receptor subfamily 1 group D member 1 (Homo sapiens), P20393; Rev-erbα–FITC-DNA binding, 90 min; activity, % at 10 µM; 370,000 tested, 0.79% active; AID 1259318, 2017;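 active = activity above about 14%, limit read from the data; passing the limit was not always enough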;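 note: 0% = DMSO wells with 35 nM protein and 100% = DMSO wells with 750 nM protein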
Target sequence (P20393 whole entry, looked up): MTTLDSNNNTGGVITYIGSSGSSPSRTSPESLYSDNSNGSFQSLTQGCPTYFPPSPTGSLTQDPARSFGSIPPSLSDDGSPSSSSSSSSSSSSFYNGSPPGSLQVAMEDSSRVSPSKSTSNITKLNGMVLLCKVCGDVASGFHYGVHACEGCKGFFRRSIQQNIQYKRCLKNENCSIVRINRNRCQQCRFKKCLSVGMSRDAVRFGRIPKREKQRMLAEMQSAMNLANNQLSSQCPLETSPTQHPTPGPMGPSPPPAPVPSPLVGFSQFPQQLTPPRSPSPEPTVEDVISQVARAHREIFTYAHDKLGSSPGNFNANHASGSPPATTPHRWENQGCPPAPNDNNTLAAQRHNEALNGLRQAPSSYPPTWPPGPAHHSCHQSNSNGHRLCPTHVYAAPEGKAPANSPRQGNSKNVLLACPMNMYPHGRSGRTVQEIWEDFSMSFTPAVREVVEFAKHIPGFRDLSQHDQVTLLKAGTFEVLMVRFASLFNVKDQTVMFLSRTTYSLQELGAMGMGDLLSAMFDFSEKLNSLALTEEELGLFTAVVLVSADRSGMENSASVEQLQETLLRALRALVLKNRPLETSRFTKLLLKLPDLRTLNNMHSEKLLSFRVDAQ
NR2E3 ag-1 = inhibitors of NR2E3-RetCOR corepressor binding, primary screen, NR2E3 agonist project, biochemical, TR-FRET, GST-NR2E3, biotin-RetCOR. 1536-well. inhibition of corepressor binding, % at 4.78 µM. 320,000 tested, 0.12% active. AID 2300, 2010;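 active = percent inhibition above the cutoff of mean plus 3 SD of all tested compounds, set per screening campaign, cut at about 20% in these data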;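 note: 0% = DMSO wells and 100% = biotin wells as full block of FRET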
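Material: NR2E3–RetCOR corepressor complex | Quantity: 1.35 nM GST-tagged NR2E3 final | Schedule: 5 h at 4 °C | Replication: Singlicate compound wells | Reagent: RetCOR corepressor, biotinylated, 7 nM | Controls: Biotin wells as high control, 0.6% DMSO wells as low control | Signal: TR-FRET, Eu(K)-anti-GST donor, streptavidin-D2 acceptor, ex 340, em 617/671 nm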
PG9 binder = binders of HIV-1 gp120 antibody PG9, primary screen, biochemical, TR-FRET | HIV-1 gp120 / PG9 antibody interaction | TR-FRET gp120-PG9 antibody binding | inhibition, % at 6.7 µM | 360,000 tested, 0.43% active; in the data active = inhibition above about 8.5%
NR2E3 ag-2 = NR2E3 agonists in two-hybrid cells, primary screen, cell-based, luminescence, CHO-S, Gal4-NCOR/VP16-NR2E3 | Photoreceptor-specific nuclear receptor (Homo sapiens), Q9Y5X4 | luciferase | inhibition of corepressor binding, % at 3.98 µM | 360,000 tested, 0.35% active | AID 602229, 2012;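 active = inhibition above the mean of all tested compounds plus 3 SD, cut at about 70% in these data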;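 note: 0% = DMSO with NR2E3 transfected cells and 100% = cells lacking NR2E3 construct; higher means lower luciferase signal from less NR2E3 corepressor binding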
PKA-R1A act = activators of PKA-R1A holoenzyme, primary screen, biochemical, fluorescence polarization, Cy5-IP20, bovine R1A, mouse PKAc | cAMP-dependent protein kinase type I-alpha regulatory subunit (Bos taurus) + … | PKA-R1A dissociation; scaled: DMSO 0%, 113 µM cGMP 100% | activation, % at 11.4 µM | 340,000 tested, 0.083% active;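 active = percent activation above the mean of all tested compounds plus 3 SD, cut at about 19% in these data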;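 note: higher means more PKAc released from R1A so a rise in polarization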
PG9 binder conf = binders of anti-gp120 antibody PG9, confirmation, biochemical, TR-FRET; TR-FRET PG9 antibody binding; shares compounds with PG9 binder; 1,500 tested, 90% active; inhibition, % at 6.7 µM; in the data active = inhibition above about 9%
PGV04 counter = binders of control antibody PGV04, counter-screen for PG9 antibody binder project, biochemical, TR-FRET, distinct HIV envelope site; AID 651604, 2012; inhibition, % at 6.7 µM; TR-FRET PGV04 antibody-gp120 binding; shares compounds with PG9 binder; 1,500 tested, 95% active; in the data active = inhibition above about 9.5%
The depositor's hits bear a star; · = no result given.

SMILES	PKA-R2B act	Rev-erbA mod	NR2E3 ag-1	PG9 binder	NR2E3 ag-2	PKA-R1A act	PG9 binder conf	PGV04 counter
N#Cc1cc2c(nc1SCC(=O)NCc1ccc3c(c1)OCO3)CCCCC2	-5	11	0	14*	15	-4	17*	26*
O=C(/C=C/c1ccc(-c2ccccc2)cc1)NC1=NCCS1	·	-5	·	·	·	·	·	·
CCn1c(SCc2nc(-c3ccccc3)no2)nnc1-c1cccs1	-1	5	0	2	-11	-3	·	·
CCCN(CCC)CCNc1c(NC2CCN(C(=O)OCC)CC2)c(=O)c1=O	-5	-1	1	1	17	2	·	·
COC(=O)c1ccc(NC(=O)CSc2nc3[nH]ncc3c(=O)[nH]2)cc1	-9	-1	2	1	2	-9	·	·
COc1ccc(C(CNC(=O)COc2cccc(C)c2)N2CCCC2)cc1 (configuration not stated)	5	1	5	0	2	-10	·	·
COC(=O)Cn1c(=NC(=O)c2sc3ccccc3c2Cl)sc2cc(S(N)(=O)=O)ccc21	8	12	-117	11*	14	-4	22*	28*
COC(=O)[C@]12C[C@H](CC(=O)N3CCC(c4ccccc4)CC3)C(=O)N(Cc3ccco3)C1=C[C@H](COCc1ccccc1)O[C@@H]2C	·	-2	·	·	·	·	·	·
COc1ccc(C(=O)COC(=O)c2cccc(-n3cnnn3)c2)c(OC)c1	0	7	1	18*	-103	12	6	9
Cc1ccc(NC(=O)OCCCN2C(=O)CCC23CCC(C)CC3)cc1C (configuration not stated)	·	1	·	·	·	·	·	·
CCOc1cccc2cc(C(=O)Nc3cc(C)on3)c(=O)oc12	6	9	5	15*	-19	-10	33*	37*
O=C(CCc1ccccc1)Nc1nc2ccc(S(=O)(=O)N3CCOCC3)cc2s1	-9	10	9	12*	4	1	22*	31*
Cc1sc2ncnc(Sc3ccccc3C(=O)O)c2c1C	1	-1	19	31*	-42	1	37*	46*
Cc1cc(SCC(=O)Nc2ncc(Cl)cc2Cl)nc2ccccc12	-11	11	6	12*	-5	-4	15*	20*
O=C(CCn1c(=O)c2ccccc2n(Cc2ccccc2)c1=O)NCc1ccc2c(c1)OCO2	7	-2	0	13*	-14	-6	24*	42*
CN(C)[C@@H]1C(=O)C(C(=O)NCN2CCCC2)=C(O)[C@@]2(O)C(=O)C3=C(O)c4c(O)cccc4[C@@](C)(O)[C@H]3C[C@@H]12	·	-5	·	·	·	·	·	·
Cc1nc(N2CCC(C)CC2)c2c(C)c(C(=O)Nc3ccc(C(F)(F)F)cc3)sc2n1	-9	15	0	42*	-10	5	8	11*
CCN(C(=O)c1cc2c(=O)[nH]c3ccc(C)cc3c2s1)c1ccc(F)cc1	6	-2	2	15*	2	-3	14*	24*
C=CCN1C(=O)[C@H](CC(=O)NCC23CC4CC(CC(C4)C2)C3)[C@@]2(C(=O)OCC)CCCC=C12	·	-4	·	·	·	·	·	·
CN(Cc1ccc(Cl)cc1Cl)C(=O)c1cccc(S(=O)(=O)N2CCN(c3ccccc3)CC2)c1	1	-1	4	0	23	-4	·	·
O=C(COC(=O)c1ccccc1-n1cnnn1)c1ccc(Br)cc1	-1	4	5	10*	0	-5	11*	16*
COc1ccc2c(c1)N[C@@](CCN1C(=O)c3ccccc3C1=O)(c1[nH]c3ccccc3c1CCN1C(=O)c3ccccc3C1=O)C2=O	·	-2	·	·	·	·	·	·
CCC(=O)c1cn(CC(=O)Nc2cccc(C)c2C)c2ccccc12	3	3	5	9.9*	12	5	19*	23*
Cc1ccc(-c2nnc(SCC(=O)Nc3ccc4c(c3)OCCO4)n2-c2ccc(Cl)cc2)cc1	·	-1	·	·	·	·	·	·
CC(=O)c1cccc(NC(=O)CNC(=O)c2sc3ccccc3c2Cl)c1	-4	12	-10	15*	-14	1	17*	41*
SMILES	PKA-R2B act	Rev-erbA mod	NR2E3 ag-1	PG9 binder	NR2E3 ag-2	PKA-R1A act	PG9 binder conf	PGV04 counter
COc1cccc(Cn2c(NCc3ccco3)nc3c2c(=O)n(C)c(=O)n3C)c1	·	4	0	-2	·	·	·	·
CCOc1ccc(NC(=O)C2CCCN(S(=O)(=O)c3ccc4[nH]c(=O)ccc4c3)C2)cc1 (configuration not stated)	-7	7	0	11*	-8	1	38*	63*
Cc1nc2ccccc2nc(C)c1=NOCc1cccc(Cl)c1	0	-7	-2	-2	-117	-4	·	·
COc1ccc(-c2nsc(SCC(=O)Nc3cc(C)on3)n2)cc1	-6	13	-8	42*	-20	5	41*	55*
COc1ccc(CN2C(C(=O)NC3CCCC3)CSCCS2(=O)=O)cc1 (configuration not stated)	·	-1	·	·	·	·	·	·
Cc1cccc(-c2nsc(SCC(=O)Nc3nccs3)n2)c1	0	8	6	10*	4	-5	9.2*	12*
O=c1c2ccc(Cl)cc2[nH]c(=S)n1Cc1cccnc1	7	14	1	14*	-9	-1	12*	14*
COc1ccc(OCC(=O)Nc2cc(S(=O)(=O)N3CCCCC3)ccc2OC)cc1	4	-7	-4	2	15	-1	·	·
CCC[C@H]1[C@@H](NC(=O)C#Cc2ccccc2)CC[C@@]23CCCN2C(=O)CCC[C@@H]13	·	0	·	·	·	·	·	·
OC(c1ccccc1)(c1ccccc1)C1CCN(CCCNc2cccc(OC(F)(F)F)c2)CC1	·	-1	·	·	·	·	·	·
CC(=O)c1sc(Nc2ccccn2)nc1C	3	0	9	30*	-7	-10	38*	51*
NC(=O)c1ccc(NC(=O)COC(=O)c2c[nH]c3ccccc23)cc1	1	2	·	10*	-29	-4	8.9*	16*

Bioassay records (PubChem BioAssay)
